Experimental data reported in ChEMBL document CHEMBL5715946 (Chem Biol, 2010).
Calls of active or inactive are those of the source. The rule behind the calls is not given here.

Columns and labels:
[1] = Upregulation of NAD(P)H-menadione oxidoreductase gene expression in serum-deprived neonatal Wistar rat cardiomyocyte at 0.37 uM incubated for 21 hrs by microarray analysis relative to control; type: functional, Cardiac muscle cell
Procedure, shortened: (§1)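 Primary neonatal rat cardiomyocytes cultured with or without 0.37 μM compound in serum-free medium for 21 hr. Total RNA profiled on the rat genome U34A GeneChip array (about 7000 known genes).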

[2] = Upregulation of glutathione reductase gene expression in serum-deprived neonatal Wistar rat cardiomyocyte at 0.37 uM incubated for 21 hrs by microarray analysis relative to control; type: functional, Cardiac muscle cell
Procedure, shortened: (§2)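 Primary neonatal rat cardiomyocytes, isolated by proteinase digestion with preplating to deplete nonmyocytes, cultured in serum-free medium with or without 0.37 μM compound for 21 hr. Total RNA was recovered and global expression profiled on an Affymetrix GeneChip rat genome U34A array (about 7000 known genes). Change is relative to untreated cells.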

[3] = target: Macrophage migration inhibitory factor (Rattus norvegicus) (UniProt P30904); assay: Inhibition of recombinant rat MIF expressed in Escherichia coli BL21 (DE3) assessed as reduction in tautomerase activity at 30 uM using L-dopachrome carboxy-methyl ester as substrate by spectrophotometry relative to control
Procedure, shortened: (§3)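 Purified recombinant rat MIF tautomerase assayed with purified L-dopachrome carboxy-methyl ester as substrate in pH 6.0 buffer; rate taken over the initial 30 s. Mean ± SD, n = 4.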

[4] = target: T1, Macrophage migration inhibitory factor (Homo sapiens, UniProt P14174); assay: Binding affinity to recombinant human C-terminal His-tagged MIF expressed in Escherichia coli BL21 (DE3) at 400 nM incubated for 6 hrs using labelled compound by scintillation proximity assay
T1 sequence (P14174 whole entry): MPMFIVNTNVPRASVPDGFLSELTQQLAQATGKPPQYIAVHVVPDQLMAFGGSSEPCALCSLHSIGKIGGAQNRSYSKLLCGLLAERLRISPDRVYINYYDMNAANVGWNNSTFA
Procedure, shortened: (§4)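 Scintillation proximity assay: 6His-tagged protein (hMIF, rat GST Ya or rat VILIP3) captured on copper His-tag SPA beads with [3H]-BTZO-1; emitted light counted on a microplate scintillation counter. Mean of n = 2.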

[5] = target: T2, Glutathione S-transferase alpha-1 (Rattus norvegicus) (UniProt P00502); assay: Binding affinity to rat N-terminal 6His-tagged truncated GST Ya expressed in Escherichia coli BL21 (DE3) at 400 nM incubated for 6 hrs using labelled compound by scintillation proximity assay; procedure, shortened: as §4
T2 sequence (whole entry): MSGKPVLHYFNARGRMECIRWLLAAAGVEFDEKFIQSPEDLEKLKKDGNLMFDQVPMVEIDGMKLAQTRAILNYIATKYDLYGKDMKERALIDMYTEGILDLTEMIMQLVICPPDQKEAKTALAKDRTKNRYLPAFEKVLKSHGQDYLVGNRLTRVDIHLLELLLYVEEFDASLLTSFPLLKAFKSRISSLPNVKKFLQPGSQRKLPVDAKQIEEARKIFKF

[6] = tested on: Antioxidant response element; assay: Induction of rat ARE activity expressed in MIF-stimulated rat H9c2 cells assessed as increase in ARE luciferase activity at 1 uM measured after 24 hrs by steady-glo luciferase Assay; type: cell-based
Procedure, shortened: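 H9c2 cells transiently transfected with pGL3-ARE-Luc (rat GST Ya ARE) or mutant-ARE control plasmid, then treated with rMIF with or without 1 μM compound for 24 hr. Luciferase by Steady-Glo; mean ± SD, n = 4.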

[7] = Upregulation of thioredoxin reductase gene expression in serum-deprived neonatal Wistar rat cardiomyocyte at 0.37 uM incubated for 21 hrs by microarray analysis relative to control; type: functional, Cardiac muscle cell; procedure, shortened: as §2
[8] = Upregulation of glutathione S-transferase Y(b) subunit gene expression in serum-deprived neonatal Wistar rat cardiomyocyte at 0.37 uM incubated for 21 hrs by microarray analysis relative to control; type: functional, Cardiac muscle cell; procedure, shortened: as §2
[9] = tested on: Antioxidant response element; assay: Induction of ARE activity in serum-deprived neonatal Wistar rat cardiomyocytes assessed as increase in HO-1 mRNA level up to 3 uM measured after 24 hrs by RT-qPCR analysis; type: cell-based; details: Cardiomyocyte
Procedure, shortened: (§5)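 Neonatal rat cardiomyocytes exposed to samples or vehicle in M-199 with 1% penicillin-streptomycin, no serum, for 24 hr. GST Ya and HO-1 mRNA measured by real-time qPCR (mean ± SD, n = 3); protein by western blot with β-actin as control.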

[10] = Upregulation of 3-methylcholanthrene-inducible truncated UDP-glucuronosyl transferase gene expression in serum-deprived neonatal Wistar rat cardiomyocyte at 0.37 uM incubated for 21 hrs by microarray analysis relative to control; type: functional, Cardiac muscle cell; procedure, shortened: as §1
[11] = Upregulation of NAD(P)H: quinone reductase gene expression in serum-deprived neonatal Wistar rat cardiomyocyte at 0.37 uM incubated for 21 hrs by microarray analysis relative to control; type: functional, Cardiac muscle cell; procedure, shortened: as §1
[12] = target: Macrophage migration inhibitory factor (Rattus norvegicus) (UniProt P30904); assay: Inhibition of recombinant rat MIF expressed in Escherichia coli BL21 (DE3) assessed as reduction in tautomerase activity at 3.75 to 30 uM using L-dopachrome carboxy-methyl ester as substrate by spectrophotometry; details: dose 3.75-30 µM; procedure, shortened: as §3
[13] = tested on: Antioxidant response element; assay: Induction of ARE activity in serum-deprived neonatal Wistar rat cardiomyocytes assessed as increase in GST Ya expression up to 400 nM measured after 24 hrs by Western blot analysis; type: cell-based; details: Cardiomyocyte; procedure, shortened: as §5
[14] = tested on: Antioxidant response element; assay: Induction of rat ARE activity expressed in rat H9c2 cells assessed as increase in ARE luciferase activity measured after 24 hrs by steady-glo luciferase Assay; type: cell-based
Procedure, shortened: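 H9c2 cells transiently transfected with pGL3-ARE-Luc or pGL3-mARE-Luc, compound exposure 24 hr, luciferase read by Steady-Glo. MEC2.0 is the concentration giving a doubling of luciferase activity. Mean ± SD, n = 4.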

Cardiac muscle cell = assay: Cytoprotective activity against DOX-induced neonatal Wistar rat cardiomyocyte death assessed as increase in cell viability at 4.6 to 370 nM preincubated for 3 hrs followed by DOX addition and measured after 18 hrs by WST-8 assay; type: functional, cell-based; details: dose 4.6-370 nM, time 21.0 hrs
Procedure, shortened: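 Neonatal rat cardiomyocytes, isolated by proteinase digestion and preplating, pretreated with samples for 3 hr in serum-free medium, then exposed to 200 nM doxorubicin for 18 hr. Viability by WST-8. Mean ± SD, n = 6.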

[15] = Upregulation of bilirubin-specific UDP glucuronosyltransferase gene expression in serum-deprived neonatal Wistar rat cardiomyocyte at 0.37 uM incubated for 21 hrs by microarray analysis relative to control; type: functional, Cardiac muscle cell; procedure, shortened: as §1
[16] = Upregulation of heme oxygenase-1 gene expression in serum-deprived neonatal Wistar rat cardiomyocyte at 0.37 uM incubated for 21 hrs by microarray analysis relative to control; type: functional, Cardiac muscle cell; procedure, shortened: as §2
[17] = target: Macrophage migration inhibitory factor (Rattus norvegicus) (UniProt P30904); assay: Binding affinity to BTZO-12 sensor chip immobilized recombinant rat MIF expressed in Escherichia coli BL21 (DE3) at pH 6 by SPR analysis
Procedure, shortened: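 SPR on a BTZO-12-type sensor chip with purified recombinant rat MIF, binding compared at pH 6.0 and pH 7.3.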

[18] = Upregulation of glutathione S-transferase Yc1 subunit gene expression in serum-deprived neonatal Wistar rat cardiomyocyte at 0.37 uM incubated for 21 hrs by microarray analysis relative to control; type: functional, Cardiac muscle cell; procedure, shortened: as §2
[19] = tested on: Antioxidant response element; assay: Induction of ARE activity in serum-deprived neonatal Wistar rat cardiomyocytes assessed as increase in HO-1 expression up to 400 nM measured after 24 hrs by Western blot analysis; type: cell-based; details: Cardiomyocyte; procedure, shortened: as §5

Chain of Macrophage migration inhibitory factor (Rattus norvegicus) (P30904 2-115 limits assumed): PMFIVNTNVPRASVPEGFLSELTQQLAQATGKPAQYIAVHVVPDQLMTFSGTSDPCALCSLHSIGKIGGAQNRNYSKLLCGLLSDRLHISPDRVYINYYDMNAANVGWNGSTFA

Question: Which results are given for `O=c1nc(-c2ccccn2)sc2ccccc12` [BTZO-1]?
Answer: fold change (FC) [1]: 2.8; fold change (FC) [2]: 4.4; inhibition [3]: 13%; Kd [4]: 0.0686 µM; Activity [5]: inactive; Activity [6]: Active; fold change (FC) [7]: 2.8; fold change (FC) [8]: 2.5; Activity [9]: Active; fold change (FC) [10]: 2.2; fold change (FC) [11]: 9.4; inhibition [12]: Active; Activity [13]: Active; Activity [14]: Dose-Dependent Effect; MEC2 [14]: 0.82 µM; Activity (Cardiac muscle cell): Active; fold change (FC) [15]: 5.2; fold change (FC) [16]: 2; Activity [17]: Active; fold change (FC) [18]: 2.1; Activity [19]: Active
